Data taken from ChEMBL document CHEMBL4513216, “Probing the Open Global Health Chemical Diversity Library for Multistage-Active Starting Points for Next-Generation Antimalarials” (ACS Infect Dis, 2020).

Test: Toxicity liver stage against HepG2, at 10uM
Format: cell-based
Parameters: test concentration 10 uM, cell line HepG2-A16-CD81EGFP
Conditions: human, HepG2-A16-CD81EGFP cells; read-out: INHIBITION
In short: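 Uninfected HepG2-A16-CD81EGFP cells, 3 × 10^3 per well, 1536-well, plated on prespotted compound at 10 μM final, parasite-free screening media added to match infected plates; puromycin 10 μM positive, DMSO 0.5% negative; run in parallel with 48 h PbLuc assay at 37 °C, 5% CO2; viability by CellTiter-Glo luminescence, normalized to controls.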

Structure (SMILES)	cytotoxicity at 10 µM
COc1cccc2ccn(CC(=O)NC(C)C)c12	-37%
CC1=Nc2c(c(O)nn2C(C)C)C(c2cn(C)nc2C)S1 (stereo unspecified)	-3.53%
O=C(Cn1nc2c(cc1=O)CSCC2)NC(Cc1ccccc1)C(=O)O (stereo unspecified)	-10.1%
CCN1CCC2(CC1)NC(=O)c1cc(Br)ccc1-n1nnnc12	1.47%
CC(C)n1cc(S(=O)(=O)N2CCCCCC2)cn1	10%
CCc1nc(NCC(=O)N2CCOCC2)c2c(n1)c(C)nn2CC	7.05%
CNc1ncccc1CN1CCN(C)CC(C(N)=O)C1 (stereo unspecified)	0.106%
CC(=O)N1CCCC(c2nnc3n2CCN(C(=O)C2CCCCC2)C3)C1 (stereo unspecified)	0.685%
Cc1cc2nccc(C3CCCN(C(=O)c4cnccn4)C3)n2n1 (stereo unspecified)	10.5%
Cc1nccn1CCC1CCCCN1Cc1cnc(N(C)C)nc1 (stereo unspecified)	1.45%
Fc1cccc(-c2noc3c2CN(Cc2cncn2C2CC2)CC3)c1	-1.24%
Cc1ccc2nc(C)c(C)c(C(=O)N3CCC4(CCO4)CC3)c2c1	0.707%
Cc1cccc2nc(C(=O)N3CCC4(CCC(=O)N(C)C4)CC3)c(F)n12	-0.103%
N#Cc1ccc(C(=O)N2CCCC3(C=Cc4ccccc4O3)CC2)cn1 (stereo unspecified)	11.8%
Cc1cc(C(=O)N2CCCC(C(=O)c3cccs3)C2)c(=O)[nH]c1C (stereo unspecified)	-7.01%
Cc1cccc(-n2ncc3c2CCCC3NCc2cnn(C)c2C)c1C (stereo unspecified)	13.8%
Cc1ccc(-c2ccnc(N[C@H]3COC[C@@H]3N3CCCC3)n2)c(C)n1	-1.45%
Cc1ccc(C)c(-n2cc(CN3CCOCC3)c(-c3ccccc3)n2)c1	13.1%
CCc1nc(N2CCCN(c3ncccn3)CC2)c2cnn(C)c2n1	2.22%
CS(=O)(=O)N1CCCC1C(=O)Nc1cnc2n1CCCC2 (stereo unspecified)	2.72%
COc1ncccc1CN1CCc2[nH]cnc2C1CCSC (stereo unspecified)	-13.7%
COCCN1CC(c2nc(CC3CCN(C)CC3)no2)CCC1=O (stereo unspecified)	2.06%
O=C1N(Cc2ccccc2F)CCCC12CCN(C1CCSCC1)C2 (stereo unspecified)	0.0366%

Structure (SMILES)	cytotoxicity at 10 µM
O=C(c1cccn1Cc1cccs1)N1CCN2CCCCC2C1 (stereo unspecified)	-7.42%
OCCN1CCN(Cc2coc(-c3cccc(Cl)c3)n2)CC1	-21.6%
O=C(NCC1CCOC1)N1CCN(Cc2ccc3c(c2)OCO3)CC1 (stereo unspecified)	-4.33%
CC(C)c1ncc2c(n1)CN(Cc1nc(-c3ccsc3)no1)CC2	2.05%
O=C(NCc1cc[nH]n1)N1CCN(c2ncccn2)CC1	-3.29%
CCCc1n[nH]c(C2CN(C(=O)c3cccc4[nH]ncc34)CCO2)n1 (stereo unspecified)	-2.87%
O=C1NCCN1C1CCN(Cc2coc(-c3ccccc3)n2)CC1	-1.54%
c1ccc(-n2nc(CNC3CCc4ncnn4C3)c3c2CCC3)cc1 (stereo unspecified)	-12.9%
CN1CCOC(CNC(=O)COc2ccc(F)cc2F)C1 (stereo unspecified)	-5.51%
Cc1nc(C)n(CC2CCCN(CC(=O)Nc3nnc(C)s3)C2)n1 (stereo unspecified)	-18.9%
c1cncc(CNC2CCc3ncnn3C2)c1 (stereo unspecified)	-7.91%
CC(C)c1nnc(CN2CCN(C(C)c3nc(C4CC4)no3)CC2)o1 (stereo unspecified)	3.48%
CN(Cc1nc2ccccc2n1C)CC1CCCN1c1cccnn1 (stereo unspecified)	-4.41%
COc1cccc(-c2nc(CNCCCn3cccn3)cs2)c1	-19.7%
CC(C)c1nn(C)c(N2CCOCC2)c1CNCC(=O)N(C)C	-4.3%
CCN(CC)C(=O)C(c1ccccc1)N1CCn2c(C)nnc2C1 (stereo unspecified)	5.57%
O=C(CCc1cnn(-c2ccccc2)c1)N1CCCC(n2cccn2)C1 (stereo unspecified)	2.1%
O=C(CN1CCC(c2ccnn2CCO)CC1)NCC1CC1	-3.25%
CCn1ccnc1CN1CCOC(CNc2cccnn2)C1 (stereo unspecified)	0.762%
CC1c2ncc(CN3CCN(C)CC3)n2CCN1Cc1cnn(C)c1 (stereo unspecified)	7.77%
CN(C)C(=O)CN1C(=O)CCC12CCN(Cc1cccn1C)CC2	6.45%
O=C(Cc1ccncc1)N1C[C@@H]2CC[C@H]1CN(Cc1cccnc1)C2	2.89%
CC(=O)Nc1ccsc1C(=O)N1CC[C@H]2CC[C@@H](C1)N2C	-1.47%
